# Measurements taken from PMC5598522 (Toxicology Reports, 2014).
# Columns and labels:
# [1] = Quantitative whole body autoradiography; format: in vivo, rat; details: [3H] Ticagrelor 3 mg/kg
# [2] = target: human dopamine transporter (Homo sapiens, UniProt Q01959); experiment: Dopamine transporter radioligand binding
# In short: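 Radioligand displacement of RTI-55 from human dopamine transporter expressed in recombinant CHO-K1 cells. Screened first at 10 μM as percent inhibition of specific binding. Then tested at 10 ascending concentrations in half-log steps. IC50 and Hill coefficient from non-linear least-squares regression; Ki by Cheng–Prusoff; four repeats. IC50 then compared with free systemic Cmax.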
# [3] = Plasma exposure in ovariectomized rat study; format: in vivo; details: Ticagrelor 180 mg/kg/day, Day 1, 5 h post dose
# In short: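 Female Han Wistar rats (350–375 g) ovariectomized and fitted with jugular and femoral vein catheters, then housed tethered at 23 ± 1 °C. Dosed orally at 180 mg/kg/day in 1% sodium carboxymethylcellulose/0.1% polysorbate 80, n = 10 per group. On Day 1, 0.5 mL blood taken 5 h post-dose into lithium heparin; exposure measured by protein precipitation and LC-MS/MS.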
# [4] = pregnant female rat (Day 18 of gestation), 5 min
# [5] = pregnant female rat (Day 18 of gestation), 0.5 h
# [6] = pregnant female rat (Day 18 of gestation), 2 h
# [7] = pregnant female rat (Day 18 of gestation), 4 h
# human dopamine transporter, sequence (Q01959 whole entry): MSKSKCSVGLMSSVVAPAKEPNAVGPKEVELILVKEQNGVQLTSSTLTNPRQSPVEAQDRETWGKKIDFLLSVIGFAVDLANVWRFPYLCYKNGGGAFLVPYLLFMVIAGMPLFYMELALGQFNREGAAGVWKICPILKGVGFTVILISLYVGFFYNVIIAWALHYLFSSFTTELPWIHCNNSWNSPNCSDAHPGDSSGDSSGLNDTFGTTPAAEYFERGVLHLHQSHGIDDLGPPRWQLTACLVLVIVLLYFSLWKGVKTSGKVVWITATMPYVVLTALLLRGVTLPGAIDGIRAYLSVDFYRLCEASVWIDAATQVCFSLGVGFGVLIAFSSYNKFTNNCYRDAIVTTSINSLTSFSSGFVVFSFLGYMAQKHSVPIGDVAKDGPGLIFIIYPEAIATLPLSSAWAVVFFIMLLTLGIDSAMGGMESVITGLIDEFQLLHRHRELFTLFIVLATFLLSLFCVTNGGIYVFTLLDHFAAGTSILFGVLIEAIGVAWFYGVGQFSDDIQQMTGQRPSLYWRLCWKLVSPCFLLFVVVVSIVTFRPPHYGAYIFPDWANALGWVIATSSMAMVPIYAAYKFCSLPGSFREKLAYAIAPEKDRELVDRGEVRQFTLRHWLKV
compound,measurement,setting,value
CCCSc1nc(N[C@@H]2C[C@H]2c2ccc(F)c(F)c2)c2nnn([C@@H]3C[C@H](OCCO)[C@@H](O)[C@H]3O)c2n1 [Ticagrelor],Kidney radioactivity,"[1]; male rat, 2 h",2.22 μg equivalent/g
same,"Kidney radioactivity, fold of blood value","[1]; male rat, 2 h",4.79 fold of blood value
same,Liver radioactivity,"[1]; male rat, 2 h",3.20 μg equivalent/g
same,"Liver radioactivity, fold of blood value","[1]; male rat, 2 h",6.97 fold of blood value
same,Lung radioactivity,"[1]; male rat, 2 h",2.09 μg equivalent/g
same,"Lung radioactivity, fold of blood value","[1]; male rat, 2 h",4.51 fold of blood value
same,Pancreas radioactivity,"[1]; male rat, 2 h",2.78 μg equivalent/g
same,"Pancreas radioactivity, fold of blood value","[1]; male rat, 2 h",6.00 fold of blood value
same,Pituitary gland radioactivity,"[1]; male rat, 2 h",1.84 μg equivalent/g
same,"Pituitary gland radioactivity, fold of blood value","[1]; male rat, 2 h",3.97 fold of blood value
same,Salivary gland radioactivity,"[1]; male rat, 2 h",2.14 μg equivalent/g
same,"Salivary gland radioactivity, fold of blood value","[1]; male rat, 2 h",4.62 fold of blood value
same,Skeletal muscle radioactivity,"[1]; male rat, 2 h",1.48 μg equivalent/g
same,"Skeletal muscle radioactivity, fold of blood value","[1]; male rat, 2 h",3.20 fold of blood value
same,Spinal cord radioactivity,"[1]; male rat, 2 h",0.02 μg equivalent/g
same,"Spinal cord radioactivity, fold of blood value","[1]; male rat, 2 h",0.04 fold of blood value
same,Spleen radioactivity,"[1]; male rat, 2 h",1.51 μg equivalent/g
same,"Spleen radioactivity, fold of blood value","[1]; male rat, 2 h",3.29 fold of blood value
same,Stomach wall radioactivity,"[1]; male rat, 2 h",2.31 μg equivalent/g
same,"Stomach wall radioactivity, fold of blood value","[1]; male rat, 2 h",4.99 fold of blood value
same,Thymus radioactivity,"[1]; male rat, 2 h",1.37 μg equivalent/g
same,"Thymus radioactivity, fold of blood value","[1]; male rat, 2 h",2.96 fold of blood value
same,Thyroid gland radioactivity,"[1]; male rat, 2 h",2.60 μg equivalent/g
same,"Thyroid gland radioactivity, fold of blood value","[1]; male rat, 2 h",5.62 fold of blood value
same,Adrenal gland radioactivity,"[1]; male rat, 4 h",0.81 μg equivalent/g
same,"Adrenal gland radioactivity, fold of blood value","[1]; male rat, 4 h",2.24 fold of blood value
same,Blood (LSC) radioactivity,"[1]; male rat, 4 h",0.361 μg equivalent/g
same,Brain radioactivity,"[1]; male rat, 4 h",0.02 μg equivalent/g
same,"Brain radioactivity, fold of blood value","[1]; male rat, 4 h",0.06 fold of blood value
same,Brown fat radioactivity,"[1]; male rat, 4 h",0.52 μg equivalent/g
same,"Brown fat radioactivity, fold of blood value","[1]; male rat, 4 h",1.44 fold of blood value
same,Eye radioactivity,"[1]; male rat, 4 h",0.14 μg equivalent/g
same,"Eye radioactivity, fold of blood value","[1]; male rat, 4 h",0.39 fold of blood value
same,Kidney radioactivity,"[1]; male rat, 4 h",1.74 μg equivalent/g
same,"Kidney radioactivity, fold of blood value","[1]; male rat, 4 h",4.87 fold of blood value
same,Liver radioactivity,"[1]; male rat, 4 h",2.42 μg equivalent/g
same,"Liver radioactivity, fold of blood value","[1]; male rat, 4 h",6.70 fold of blood value
same,Lung radioactivity,"[1]; male rat, 4 h",1.55 μg equivalent/g
same,"Lung radioactivity, fold of blood value","[1]; male rat, 4 h",4.29 fold of blood value
same,Pancreas radioactivity,"[1]; male rat, 4 h",2.08 μg equivalent/g
same,"Pancreas radioactivity, fold of blood value","[1]; male rat, 4 h",5.76 fold of blood value
same,Pituitary gland radioactivity,"[1]; male rat, 4 h",1.65 μg equivalent/g
same,"Pituitary gland radioactivity, fold of blood value","[1]; male rat, 4 h",4.57 fold of blood value
same,Salivary gland radioactivity,"[1]; male rat, 4 h",1.59 μg equivalent/g
same,"Salivary gland radioactivity, fold of blood value","[1]; male rat, 4 h",4.40 fold of blood value
same,Skeletal muscle radioactivity,"[1]; male rat, 4 h",1.16 μg equivalent/g
same,"Skeletal muscle radioactivity, fold of blood value","[1]; male rat, 4 h",3.21 fold of blood value
same,Spinal cord radioactivity,"[1]; male rat, 4 h",0.02 μg equivalent/g
same,"Spinal cord radioactivity, fold of blood value","[1]; male rat, 4 h",0.06 fold of blood value
same,Spleen radioactivity,"[1]; male rat, 4 h",0.82 μg equivalent/g
same,"Spleen radioactivity, fold of blood value","[1]; male rat, 4 h",2.27 fold of blood value
same,Stomach wall radioactivity,"[1]; male rat, 4 h",1.32 μg equivalent/g
same,"Stomach wall radioactivity, fold of blood value","[1]; male rat, 4 h",3.66 fold of blood value
same,Thymus radioactivity,"[1]; male rat, 4 h",1.33 μg equivalent/g
same,"Thymus radioactivity, fold of blood value","[1]; male rat, 4 h",3.68 fold of blood value
same,Thyroid gland radioactivity,"[1]; male rat, 4 h",1.19 μg equivalent/g
same,"Thyroid gland radioactivity, fold of blood value","[1]; male rat, 4 h",3.30 fold of blood value
same,Blood (LSC) radioactivity,[1]; [4],2.474 μg equivalent/g
same,Fetus radioactivity,[1]; [4],0.03 μg equivalent/g
same,"Fetus radioactivity, fold of blood value",[1]; [4],0.01 fold of blood value
same,Placenta radioactivity,[1]; [4],6.42 μg equivalent/g
same,"Placenta radioactivity, fold of blood value",[1]; [4],2.59 fold of blood value
same,Blood (LSC) radioactivity,[1]; [5],0.864 μg equivalent/g
same,Fetus radioactivity,[1]; [5],0.06 μg equivalent/g
same,"Fetus radioactivity, fold of blood value",[1]; [5],0.07 fold of blood value
same,Placenta radioactivity,[1]; [5],2.86 μg equivalent/g
same,"Placenta radioactivity, fold of blood value",[1]; [5],3.31 fold of blood value
same,Blood (LSC) radioactivity,[1]; [6],0.282 μg equivalent/g
same,Fetus radioactivity,[1]; [6],0.07 μg equivalent/g
same,"Fetus radioactivity, fold of blood value",[1]; [6],0.25 fold of blood value
same,Placenta radioactivity,[1]; [6],1.02 μg equivalent/g
same,"Placenta radioactivity, fold of blood value",[1]; [6],3.62 fold of blood value
same,Blood (LSC) radioactivity,[1]; [7],0.24 μg equivalent/g
same,Fetus radioactivity,[1]; [7],0.03 μg equivalent/g
same,"Fetus radioactivity, fold of blood value",[1]; [7],0.13 fold of blood value
same,Placenta radioactivity,[1]; [7],0.39 μg equivalent/g
same,"Placenta radioactivity, fold of blood value",[1]; [7],1.63 fold of blood value
same,Brain and spinal tissue penetration (QWBA conclusion),[1]; rats,effectively excluded from the brain and spinal tissues by the blood brain barrier
same,"Radioactivity levels in brain, spinal cord and fetus",[1]; rats,< 0.25 fold of blood levels
same,Inhibition of the dopamine transporter at free systemic Cmax levels,[2]; at human free systemic Cmax,minimal inhibition
same,Inhibition of the dopamine transporter at free systemic Cmax levels,[2]; at rat free systemic Cmax,> 50%
same,Plasma exposure (mean ± SD),[3],33.2 ± 10.6 µM
